Read-outs that look alike come from different tables or passages of the source.

In assay [1] the test system is human renal Caki-1 cancer cell line. The note with it: read-out: IC50 Caki-1; cisplatin dissolved in H2O; ref [24]; cited from earlier work.
Assay [2] deals with non-tumorigenic human embryonic kidney cell lines HEK-293T. The note with it: read-out: IC50 HEK-293T; cisplatin dissolved in H2O; ref [24]; cited from earlier work.
Assay [3] concerns human renal Caki-1 cancer cell line. As to the kind of experiment: Cell viability. It is filed as cell-based. The note with it: read-out: IC50 Caki-1; 72 h incubation; dissolved in 1% DMSO, diluted with water. The method, boiled down: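 Growth inhibition measured by BluePresto assay in human renal Caki-1 cancer cells, run in parallel with human colon HCT 116 and DLD1 cancer lines and non-tumorigenic HEK-293T cells. Cells were exposed to test compound for 72 h. Compounds were dissolved in 1% DMSO and diluted with water before addition to the culture medium. Cisplatin reference was dissolved in water.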

In assay [4] the test system is thioredoxin reductase (TrRx). As to the kind of experiment: Thioredoxin reductase activity in treated Caki-1 cells. It is filed as cell-based, human. The note with it: 5 µM, 24 hour incubation. The method, boiled down: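 Caki-1 cells were incubated with 5 µM test compound or 0.1% DMSO vehicle for 5, 12 and 24 h. Endogenous thioredoxin reductase activity was then assayed in soluble whole-cell lysates. Percent inhibition is relative to vehicle-treated cells at 24 h.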

The test system of a further assay is plasmid (pBR322) DNA. The note with it: cited from earlier work.

With `N.N.[Cl][Pt][Cl]` [cisplatin], the IC50 in assay [1] is 29 ± 4.11 µM; in assay [2] it was 3.27 ± 0.13 µM.
With `CC(C)c1cccc(C(C)C)c1-n1ccn(-c2c(C(C)C)cccc2C(C)C)[c]1=[Au][Cl]` [compound 1, [(IPr)AuCl]], the IC50 in assay [3] turned out to be 27.1 ± 2 µM. The “inhibition of thioredoxin reductase activity” value in assay [4] came to 17%.
Turning to “[Ru(p-cymene)Cl2(η^1-dppm)] [compound 9]”, the “interaction with plasmid DNA” value in the assay with plasmid (pBR322) DNA (ref [31]) is “weakly reduced supercoiling in plasmid DNA”. Besides, the IC50 in assay [3] is 35.6 ± 3.7 µM. The “inhibition of thioredoxin reductase activity” value in assay [4] was determined as 44%.
As for “[Ru(p-cymene)Cl2(μ-dppm)Au(IPr)]ClO4 [compound 13]”, the IC50 in assay [3] stood at 5.2 ± 0.9 µM. In addition, the “inhibition of thioredoxin reductase activity” value in assay [4] was 63%.
On to “[Ru(p-cymene)Cl2(μ-dppm)AuCl] [compound 7]”, for which, in the assay on plasmid (pBR322) DNA (previously described compounds, ref [26]), the “interaction with plasmid (pBR322) DNA” value is on record as “lack of interaction”.
